Experimental data from different studies.
Compare with care: the assays were run in different laboratories.
Target: Tyrosine-protein kinase CSK (CSK, Homo sapiens, UniProt P41240)

O=C1NC(=O)c2cc(Nc3ccc(F)cc3)c(Nc3ccc(F)cc3)cc21  remaining activity (enzyme activity, inhibitor; 0.5 µM): 92%
Nc1nc(NC2CCCCC2)sc1C(=O)c1ccccc1  remaining activity (enzyme activity, inhibitor; 10 µM): 95%
CS(=O)(=O)Nc1cccc(-c2csc(NC(=O)CSc3nc4nccnc4c(=O)n3CCc3ccccc3)n2)c1  inhibition (enzyme activity, inhibitor; 10 µM): 4%
COc1cc(/C=C/C(=O)CC(=O)/C=C/c2ccc(O)c(OC)c2)ccc1O  activity vs control (enzyme activity, inhibitor; 1 µM): 78%
Cc1nc(Nc2ncc(C(=O)Nc3c(C)cccc3Cl)s2)cc(N2CCN(CCO)CC2)n1  activity vs control (enzyme activity, inhibitor; 0.5 µM): 7.11%
CN1CC(Oc2cnc(C#N)cc2-c2ccn3nc(NC(=O)C4CC4)cc3c2)C1  inhibition (enzyme activity, inhibitor; 1 µM): -11%
Oc1cccc(-c2nc(N3CCOCC3)c3oc4ncccc4c3n2)c1  remaining activity (enzyme activity, inhibitor; 10 µM): 101%
C[C@@H]1CN(c2cc(-c3nn(C)c4ccc(OC5(C)CC5)cc34)ncn2)C[C@H](C)O1  remaining binding (cell-free assay, competition with immobilised ligand; 1 µM): 100%
CCN(CC)CCNC(=O)c1c(C)[nH]c(/C=C2\C(=O)Nc3ccc(F)cc32)c1C  inhibition (enzyme activity, inhibitor; 0.3 µM): -8%
COc1cc2nccc(Oc3ccc(NC(=O)c4c5n(n(-c6ccc(F)cc6)c4=O)CCCC5)cc3)c2cc1OC  inhibition (enzyme activity, inhibitor; 0.1 µM): 2%
CNC(=O)c1ccc(Nc2ncc(C(F)(F)F)c(NCc3nccnc3N(C)S(C)(=O)=O)n2)cc1  remaining binding (cell-free assay, competition with immobilised ligand; 0.1 µM): 100%
O=C(Nc1cnn(-c2csc(C(=O)NC3COC3)c2)c1)Nc1c(F)cccc1Cl  remaining activity (enzyme activity, inhibitor; 5 µM): 97.5%
CC(C)(C)c1nc2c(s1)c1nc(N)ncc1c1ccc(NS(=O)(=O)c3c(F)cccc3F)c(F)c12  remaining activity (enzyme activity, inhibitor, radiometric; 1 µM): 87%
COc1cc(Cl)c(C(=O)N[C@@H](CN[C@H]2CC[C@@H](N)CC2)Cc2ccc(C#N)cc2)cc1-c1ccc(CN[C@H](C)c2ccc(C)cc2)o1  remaining activity (enzyme activity, inhibitor; 1 µM): 99%
CN(C)C(=O)Cn1cc(-c2nc([C@@](C)(c3ccc(-c4cnc(N)nc4)cc3)C3CC3)no2)cn1  remaining binding (cell-free assay, competition with immobilised ligand; 1 µM): 100%
FC(F)c1nc2ccccc2n1-c1nc(N2CCOCC2)nc(N2CCOCC2)n1  remaining activity (enzyme activity, inhibitor; 10 µM): 84%
CO[C@@H](C)c1c(Nc2ccc([C@H](N(C)C(=O)C3CCS(=O)(=O)CC3)C(F)(F)F)cc2)cnc2cc(Cl)nn12  remaining binding (cell-free assay, competition with immobilised ligand; 1 µM): 100%
Cc1ccc(Nc2nccc(N(C)c3ccc4c(C)n(C)nc4c3)n2)cc1S(N)(=O)=O  inhibition (enzyme activity, inhibitor; 0.3 µM): -6%
c1nc2c(Nc3ccc4c(c3)OCCO4)nc(Nc3ccc4c(c3)OCCO4)nc2[nH]1  activity vs control (enzyme activity, inhibitor; 10 µM): 18%
Cc1ccc(C(=O)Nc2ccc(CN3CCN(C)CC3)c(C(F)(F)F)c2)cc1C#Cc1cnc2cccnn12  remaining activity (enzyme activity, inhibitor; 23.5 nM): 15%
FC(F)(F)Oc1cccc(-c2cnc3ccc(-c4ccncc4)nn23)c1  activity vs control (enzyme activity, inhibitor, radiometric; 5 µM): 100%
Cc1cnc(NC2CCOCC2)nc1-n1cnc(C(=O)NC(CN)c2cc(F)cc(Cl)c2)c1 (stereo not drawn)  remaining activity (enzyme activity, inhibitor, radiometric; 1 µM): 110%
C#Cc1cccc(Nc2ncnc3cc(OCCOC)c(OCCOC)cc23)c1  remaining signal (cell-free assay, inhibitor; 0.5 µM): 100%
Cc1nc(Cc2cccc(C(F)(F)F)c2)sc1-c1ccc(C(N)=O)nc1  remaining binding (cell-free assay, competition with immobilised ligand; 1 µM): 88%
COc1cc(Nc2cnc(C#N)c(O[C@H](C)CN(C)C)n2)ncc1-c1cnn(C)c1  remaining activity (enzyme activity, inhibitor, radiometric; 1 µM): 83%
COc1cc2ncnc(Nc3ccc(Oc4ccccc4)cc3C)c2cc1OC  inhibition (enzyme activity, inhibitor; 1 µM): 91%
COc1ccc2cc(OCC3(C(=O)O)CN(C(=O)c4ccc(F)cc4)C3)ccc2c1  remaining binding (cell-free assay, competition with immobilised ligand; 1 µM): 100%
Oc1ccc(-c2nc(-c3ccncc3)c(-c3ccc(F)cc3)[nH]2)cc1  remaining activity (enzyme activity, inhibitor; 0.5 µM): 93.7%
CC(C)(C)C(=O)c1sc(NC2CCCCC2)nc1N  remaining activity (enzyme activity, inhibitor; 10 µM): 98%
Cc1nc(N2CC[C@@H](O)C2)ncc1-c1cc(C(F)(F)F)cc2[nH]ncc12  remaining binding (cell-free assay, competition with immobilised ligand; 1 µM): 100%
CNc1cc(Oc2cc(C(=O)Nc3cc(N4CCN(C)CC4)cc(C(F)(F)F)c3)ccc2C)ncn1  inhibition (target engagement in cells, inhibitor, chemoproteomics; Huh-7; 1 µM): -15%
COc1cc(-c2cn(C3CCc4ccccc4N(CC(F)(F)F)C3=O)nn2)ccc1-n1ccc(C)n1 (stereo not drawn)  remaining binding (cell-free assay, competition with immobilised ligand; 1 µM): 100%
CNC(=O)c1cc(Oc2ccc(NC(=O)Nc3ccc(Cl)c(C(F)(F)F)c3)cc2)ccn1  inhibition (enzyme activity, inhibitor; 0.3 µM): -7%
